We go through 3 molecules from ChEMBL document CHEMBL5696442, “Discovery of type II inhibitors of TGFβ-activated kinase 1 (TAK1) and mitogen-activated protein kinase kinase kinase kinase 2 (MAP4K2)” (J Med Chem, 2015).

Common to all, as to assay type: cell-based
Assay [1] deals with T1, Ephrin type-B receptor 4 (Homo sapiens) (UniProt P54760).
T1 sequence (whole entry): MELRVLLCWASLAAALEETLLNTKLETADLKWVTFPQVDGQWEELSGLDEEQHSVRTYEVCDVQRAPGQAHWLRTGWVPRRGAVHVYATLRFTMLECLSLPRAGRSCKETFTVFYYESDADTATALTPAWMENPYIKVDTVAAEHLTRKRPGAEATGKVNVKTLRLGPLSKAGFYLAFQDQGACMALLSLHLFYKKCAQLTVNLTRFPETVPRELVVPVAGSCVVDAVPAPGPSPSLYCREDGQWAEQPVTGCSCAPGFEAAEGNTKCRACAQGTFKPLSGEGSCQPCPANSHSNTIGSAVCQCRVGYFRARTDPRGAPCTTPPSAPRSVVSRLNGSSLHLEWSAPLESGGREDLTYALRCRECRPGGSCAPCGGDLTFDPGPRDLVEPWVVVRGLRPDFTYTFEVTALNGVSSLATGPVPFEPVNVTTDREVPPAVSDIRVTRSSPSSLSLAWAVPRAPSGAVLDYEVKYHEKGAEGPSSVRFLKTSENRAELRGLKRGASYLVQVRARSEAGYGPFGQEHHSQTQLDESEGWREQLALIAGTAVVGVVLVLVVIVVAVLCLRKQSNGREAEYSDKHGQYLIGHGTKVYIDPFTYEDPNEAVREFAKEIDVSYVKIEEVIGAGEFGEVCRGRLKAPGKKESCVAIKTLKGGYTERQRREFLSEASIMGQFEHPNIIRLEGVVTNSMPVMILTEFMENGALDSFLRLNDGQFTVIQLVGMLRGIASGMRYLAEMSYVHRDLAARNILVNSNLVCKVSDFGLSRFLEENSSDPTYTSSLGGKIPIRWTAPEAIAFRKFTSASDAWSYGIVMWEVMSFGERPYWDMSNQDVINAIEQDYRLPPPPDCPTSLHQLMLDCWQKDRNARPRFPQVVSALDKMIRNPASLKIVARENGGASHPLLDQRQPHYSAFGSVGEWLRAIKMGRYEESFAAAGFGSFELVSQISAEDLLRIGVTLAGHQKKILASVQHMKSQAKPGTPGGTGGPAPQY
Nature of the assay: Inhibition of EphB4 ACT labeling site in human Huh-7 cells at 1 uM by KiNativ Profiling analysis relative to control.

Assay [2] addresses Ribosomal protein S6 kinase alpha-1 (Homo sapiens) (UniProt Q15418). The experiment in a line: Inhibition of RSK1 Protein Kinase Domain in human A-375 cells at 0.05 uM by KiNativ Profiling analysis relative to control.
In assay [3] the target is RAC-alpha serine/threonine-protein kinase (Homo sapiens) (UniProt P31749). The experiment in a line: Inhibition of AKT1 ATP Loop labeling site in human A-375 cells at 0.05 uM by KiNativ Profiling analysis relative to control.
Chain of RAC-alpha serine/threonine-protein kinase (Homo sapiens) (P31749 whole entry): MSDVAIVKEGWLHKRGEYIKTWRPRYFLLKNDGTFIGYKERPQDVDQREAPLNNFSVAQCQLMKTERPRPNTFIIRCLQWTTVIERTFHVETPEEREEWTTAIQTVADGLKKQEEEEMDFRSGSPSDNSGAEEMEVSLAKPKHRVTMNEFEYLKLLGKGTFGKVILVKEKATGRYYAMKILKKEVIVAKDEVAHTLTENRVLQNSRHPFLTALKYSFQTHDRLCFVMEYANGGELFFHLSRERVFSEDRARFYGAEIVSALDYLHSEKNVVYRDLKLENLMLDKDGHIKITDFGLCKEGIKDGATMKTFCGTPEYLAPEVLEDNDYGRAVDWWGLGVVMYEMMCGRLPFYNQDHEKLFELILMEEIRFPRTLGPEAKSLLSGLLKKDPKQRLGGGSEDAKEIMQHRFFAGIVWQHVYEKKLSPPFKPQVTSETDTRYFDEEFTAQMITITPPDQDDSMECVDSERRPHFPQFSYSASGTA
Assay [4] concerns the target Calcium/calmodulin-dependent protein kinase type II subunit delta (Homo sapiens) (UniProt Q13557). Nature of the assay: Inhibition of CaMK2d Lys1 labeling site in human A-375 cells at 0.05 uM by KiNativ Profiling analysis relative to control.
Assay [5] deals with Calcium/calmodulin-dependent protein kinase type 1 (Homo sapiens) (UniProt Q14012). Nature of the assay: Inhibition of CaMK1a Lys1 labeling site in human A-375 cells at 0.5 uM by KiNativ Profiling analysis relative to control. The essentials:
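Intact A375 melanoma cells were treated with compound at 5 or 0.5 μM, then lysed. Lysate kinases were labeled with a lysine-reactive ATP or ADP-biotin probe (KiNativ). Inhibition is read as protection of each kinase labeling site from probe labeling.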

Assay [6] deals with T2, Kinase suppressor of Ras 2 (Homo sapiens) (UniProt Q6VAB6).
T2 sequence (whole entry): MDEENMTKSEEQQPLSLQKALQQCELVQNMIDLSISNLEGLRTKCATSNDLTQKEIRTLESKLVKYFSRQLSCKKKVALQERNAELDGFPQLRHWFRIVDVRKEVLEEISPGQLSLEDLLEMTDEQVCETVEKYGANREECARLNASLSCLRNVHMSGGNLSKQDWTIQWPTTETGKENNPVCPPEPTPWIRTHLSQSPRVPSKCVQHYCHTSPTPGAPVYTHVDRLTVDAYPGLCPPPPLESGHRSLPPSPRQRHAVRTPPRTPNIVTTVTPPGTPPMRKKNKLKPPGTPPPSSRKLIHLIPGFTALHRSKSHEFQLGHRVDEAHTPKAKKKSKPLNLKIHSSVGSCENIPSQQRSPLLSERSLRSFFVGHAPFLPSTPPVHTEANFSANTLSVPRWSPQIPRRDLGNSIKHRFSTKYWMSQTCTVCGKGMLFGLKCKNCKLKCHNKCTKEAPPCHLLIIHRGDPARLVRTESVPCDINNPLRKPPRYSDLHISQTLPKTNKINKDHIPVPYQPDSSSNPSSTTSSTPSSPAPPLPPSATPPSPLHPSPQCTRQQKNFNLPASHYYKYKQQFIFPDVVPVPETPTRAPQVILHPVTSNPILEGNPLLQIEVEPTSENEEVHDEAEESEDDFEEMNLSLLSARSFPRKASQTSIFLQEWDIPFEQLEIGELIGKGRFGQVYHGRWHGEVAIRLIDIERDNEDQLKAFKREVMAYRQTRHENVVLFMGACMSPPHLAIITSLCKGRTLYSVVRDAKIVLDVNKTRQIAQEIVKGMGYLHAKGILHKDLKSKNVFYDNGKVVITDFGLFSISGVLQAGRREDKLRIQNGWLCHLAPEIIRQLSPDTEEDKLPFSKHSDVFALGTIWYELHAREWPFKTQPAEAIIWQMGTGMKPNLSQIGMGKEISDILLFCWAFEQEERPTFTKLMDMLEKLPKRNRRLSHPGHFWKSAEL
Nature of the assay: Inhibition of KSR2 ACT labeling site in human A-375 cells at 0.05 uM by KiNativ Profiling analysis relative to control.

Assay [7] addresses T3, Serine/threonine-protein kinase 3 (Homo sapiens) (UniProt Q13188).
T3 sequence (whole entry): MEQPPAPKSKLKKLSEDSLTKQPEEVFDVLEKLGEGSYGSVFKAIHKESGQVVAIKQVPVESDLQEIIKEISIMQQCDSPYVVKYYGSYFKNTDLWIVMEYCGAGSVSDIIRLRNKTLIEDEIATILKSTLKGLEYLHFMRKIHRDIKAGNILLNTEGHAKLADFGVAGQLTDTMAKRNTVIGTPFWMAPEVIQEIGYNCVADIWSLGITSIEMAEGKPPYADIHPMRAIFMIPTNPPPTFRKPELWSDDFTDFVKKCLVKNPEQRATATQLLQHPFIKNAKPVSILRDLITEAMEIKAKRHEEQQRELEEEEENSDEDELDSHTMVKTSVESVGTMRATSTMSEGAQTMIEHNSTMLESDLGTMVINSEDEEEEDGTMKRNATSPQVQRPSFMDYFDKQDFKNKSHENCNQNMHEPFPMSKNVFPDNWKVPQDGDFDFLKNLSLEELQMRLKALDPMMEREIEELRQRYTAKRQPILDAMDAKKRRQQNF
The experiment in a line: Inhibition of MST2 Lys2 labeling site harbouring DIKAGNILLNTEGHAK in human A-375 cells at 0.5 uM by KiNativ Profiling analysis relative to control.

Chain of Ribosomal protein S6 kinase alpha-1 (Homo sapiens) (Q15418 whole entry, the tested form may be a part): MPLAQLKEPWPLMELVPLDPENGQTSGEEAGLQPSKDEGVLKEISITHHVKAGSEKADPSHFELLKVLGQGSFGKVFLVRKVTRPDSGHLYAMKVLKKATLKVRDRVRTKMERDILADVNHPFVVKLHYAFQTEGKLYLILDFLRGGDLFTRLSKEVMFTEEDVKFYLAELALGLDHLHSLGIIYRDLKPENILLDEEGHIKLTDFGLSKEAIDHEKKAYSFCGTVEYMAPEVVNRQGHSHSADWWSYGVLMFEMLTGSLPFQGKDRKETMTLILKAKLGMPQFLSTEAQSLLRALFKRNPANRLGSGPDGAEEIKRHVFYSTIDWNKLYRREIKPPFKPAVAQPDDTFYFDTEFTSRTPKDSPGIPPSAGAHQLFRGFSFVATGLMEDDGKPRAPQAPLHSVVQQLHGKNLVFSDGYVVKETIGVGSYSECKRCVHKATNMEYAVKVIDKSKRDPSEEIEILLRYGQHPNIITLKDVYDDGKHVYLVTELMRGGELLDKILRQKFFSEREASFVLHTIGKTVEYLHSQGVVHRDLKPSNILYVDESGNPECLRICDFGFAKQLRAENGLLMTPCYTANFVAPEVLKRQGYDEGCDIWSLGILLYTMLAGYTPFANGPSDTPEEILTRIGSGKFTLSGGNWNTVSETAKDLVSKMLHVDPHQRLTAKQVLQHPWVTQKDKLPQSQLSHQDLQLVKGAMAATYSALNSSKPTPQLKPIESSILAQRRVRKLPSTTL
Chain of Calcium/calmodulin-dependent protein kinase type II subunit delta (Homo sapiens) (Q13557 whole entry): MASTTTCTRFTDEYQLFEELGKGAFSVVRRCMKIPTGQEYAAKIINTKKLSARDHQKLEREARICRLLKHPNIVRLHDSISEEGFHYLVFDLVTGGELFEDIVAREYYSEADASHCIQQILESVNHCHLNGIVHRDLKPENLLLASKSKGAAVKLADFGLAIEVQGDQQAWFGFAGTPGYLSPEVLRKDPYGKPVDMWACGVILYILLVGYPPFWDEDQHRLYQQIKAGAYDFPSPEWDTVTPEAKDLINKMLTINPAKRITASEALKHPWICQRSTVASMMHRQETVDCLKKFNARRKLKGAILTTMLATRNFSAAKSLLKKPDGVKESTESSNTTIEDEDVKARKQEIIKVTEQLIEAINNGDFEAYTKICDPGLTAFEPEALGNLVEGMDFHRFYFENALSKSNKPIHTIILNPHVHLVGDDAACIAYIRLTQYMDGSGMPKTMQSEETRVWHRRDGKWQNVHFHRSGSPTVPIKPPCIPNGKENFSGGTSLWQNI
Chain of Calcium/calmodulin-dependent protein kinase type 1 (Homo sapiens) (Q14012 whole entry, looked up): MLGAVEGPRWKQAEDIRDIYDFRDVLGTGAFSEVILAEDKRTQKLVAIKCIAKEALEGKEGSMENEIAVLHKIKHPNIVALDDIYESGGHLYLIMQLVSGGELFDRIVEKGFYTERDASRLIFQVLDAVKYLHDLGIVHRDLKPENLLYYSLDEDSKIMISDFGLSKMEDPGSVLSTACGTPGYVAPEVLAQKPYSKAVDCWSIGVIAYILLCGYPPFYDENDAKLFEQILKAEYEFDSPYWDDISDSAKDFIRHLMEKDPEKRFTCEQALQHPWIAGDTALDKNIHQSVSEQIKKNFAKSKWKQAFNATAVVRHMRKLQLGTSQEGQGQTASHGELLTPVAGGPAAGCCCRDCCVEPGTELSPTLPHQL

`CNc1cc(Oc2cc(C(=O)Nc3cc(N4CCN(C)CC4)cc(C(F)(F)F)c3)ccc2C)ncn1`: the inhibition (as a rule, the relative decrease from the control value, in per cent) in assay [1] came to 75.4%.

As to `CCN1CCN(Cc2ccc(NC(=O)c3ccc(C)c(/C=C/c4cnc5[nH]ccc5c4OC)c3)cc2C(F)(F)F)CC1`, the inhibition in assay [2] was 1.4%; in assay [3], 9.8%; in assay [4], 14%; in assay [5] it was 37%; in assay [6], 8.6%; in assay [7], -9.8%.

`CCN1CCN(Cc2ccc(NC(=O)c3ccc(C)c(Oc4ccnc5[nH]ccc45)c3)cc2C(F)(F)F)CC1`: the inhibition in assay [2] is -4.7%; in assay [3], -7.9%; in assay [4], 13.1%; in assay [5], 67%; in assay [6], 37%; in assay [1] it was 12.1%. Besides, the inhibition in assay [7] is -3.5%.
